Screening data as filed in PubChem BioAssay.
APP 5'UTR act = activates APP 5'UTR luciferase reporter | activation, % at 2 µM | AID 1276 | SH-SY5Y APP 5'UTR luciferase reporter, luminescence; zero percent = DMSO vehicle wells | 190,000 compounds, 1% hits;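 active = activation above a set limit, based on mean plus 3 SD of controls, cut at about 140% in these data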
FLuc stim CS = firefly luciferase counter-screen for stimulation assays. ATPlite luciferase biochemical, luminescence, 10 min; 0 = ATP-free wells, 1 = DMSO control. P08659. activation factor at 10 µM. 200,000 tested, under 10 active. AID 1027;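 active = luciferase activation factor, scaled between plate controls, of at least 2 with compound at 10 µM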
Target sequence (P08659 whole entry, looked up): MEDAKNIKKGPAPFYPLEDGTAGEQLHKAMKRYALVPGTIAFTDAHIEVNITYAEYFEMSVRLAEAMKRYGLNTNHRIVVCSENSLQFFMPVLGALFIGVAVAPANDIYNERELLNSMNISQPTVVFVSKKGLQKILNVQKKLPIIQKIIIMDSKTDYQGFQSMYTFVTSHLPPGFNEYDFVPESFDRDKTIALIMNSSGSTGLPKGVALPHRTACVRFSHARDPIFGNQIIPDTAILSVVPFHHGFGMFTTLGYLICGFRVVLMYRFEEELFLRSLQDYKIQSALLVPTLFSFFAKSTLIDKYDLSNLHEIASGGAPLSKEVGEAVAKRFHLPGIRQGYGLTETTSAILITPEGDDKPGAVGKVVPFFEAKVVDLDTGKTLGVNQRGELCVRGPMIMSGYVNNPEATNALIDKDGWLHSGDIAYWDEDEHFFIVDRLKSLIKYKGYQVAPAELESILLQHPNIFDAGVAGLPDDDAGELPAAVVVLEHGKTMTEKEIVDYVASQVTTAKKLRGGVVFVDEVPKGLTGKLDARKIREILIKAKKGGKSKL
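Assay system: Luciferase/luciferin detection reagent, cell-free biochemical luciferase assay / Also added: ATP substrate / Schedule: 10 min at ambient temperature / Measured by: luminescence measurement of luciferase light output / Benchmarks: low control with PBS replacing ATP, high control enzyme plus ATP without compound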
TRAIL sens C8 = sensitizes caspase-8 expressing cells to TRAIL; NB7+C8 cells + TRAIL, ATPlite viability luminescence; inhibition (viability loss, TRAIL sensitization), % at 10 µM; 360,000 compounds, 1% hits; AID 624354;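 active = compounds causing at least 50% loss of cell viability in the single-dose screen, relative to plate controls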
NF-kB neuron act = compounds increasing NF-kB expression in human neuronal cells; NF-kB reporter expression; stronger effect = higher value; fold change at 12.5 µM; 190,000 compounds, 1.6% hits; in the data active = fold change above about 3.3
PPC-1+TRAIL kill = PPC-1 cancer cell killing with TRAIL present; PPC-1 cells + TRAIL, ATPLite viability luminescence; cell killing (% activity), % at 4 µM or 5 µM; AID 1443; 220,000 compounds, 0.41% hits;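 active = cell killing above 50% in the first pass at 4 µM, then a duplicate retest at 5 µM averaging 50% or more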;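 note: plate controls were cells with TRAIL plus DMSO for no effect and medium-only wells lacking cells for full effect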
FLuc inhib CS = Photinus pyralis luciferase inhibition counter-screen; P08659; ATPLite firefly luciferase biochemical luminescence, 10 min; inhibition, % at 10 µM; 200,000 compounds, 1.5% hits;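 active = inhibition above about 50% when tested at 10 µM, limit read from the data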
* = called active by the depositor; x = not tested or not shown. Most compounds without a hit are left out; they make up all but 2.2% or so of the library.

SMILES | APP 5'UTR act | FLuc stim CS | TRAIL sens C8 | NF-kB neuron act | PPC-1+TRAIL kill | FLuc inhib CS
CC(C)(C)NC(=O)NC(=O)COC(=O)CNS(=O)(=O)/C=C/c1ccccc1 | 5 | 1.1 | -22 | 1.2 | 8 | -6
CCN=C1NN=C(c2c[nH]c3ccccc23)CS1 | 162* | 0.6 | 7 | x | 39 | 43
O=C(NCCOc1ccccc1)C1CCC(=O)N(CCCN2CCOCC2)C1 (stereo unspecified) | x | x | -5 | x | x | x
CC1=CC(=O)C=C(C)C1=NOS(=O)(=O)c1ccccc1 | -80 | 1.1 | 17 | 4* | 2 | -5
CN(C)c1ccc(N=Nc2ccccc2C(=O)OCC(=O)NC2CCCC2)cc1 | 10 | 0.4 | 20 | 1.2 | 29 | 59*
Cc1ccc(N=C/C(C(=O)C(F)(F)F)=C(\O)c2ccco2)cc1Cl | 136* | 0.6 | 30 | 6.1* | 41 | 41
COc1ccc(C=CC(=O)c2ccc([N+](=O)[O-])cc2)cc1 | x | x | 1 | x | x | x
COc1ccccc1CNC(=O)C1(C)CCN1Cc1ccc2ccccc2c1 (stereo unspecified) | x | x | 3 | x | x | x
COc1cc(CNc2ccc(N3CCCC3)cc2)ccc1OCc1ccccc1F | 41 | 0.4 | 30 | 1.7 | 0 | 57*
CN(C)c1ccc(/C=C2\CCCCC2=O)cc1 | 160* | 0.7 | 9 | 4.2* | 36 | 34
COC(=O)CCCn1cc(CN2CC(N3CCN(CCN(C)C)CC3)CS2(=O)=O)nn1 (stereo unspecified) | x | x | -16 | x | x | x
CCOC(=O)[C@]12CCC=C1N(Cc1ccc3c(c1)OCO3)C(=O)[C@H](CC(=O)N1CCC(c3ccccc3)CC1)C2 | x | x | -6 | x | x | x
O=C(CCl)N(c1ccc(Cl)cc1)c1c[nH]c2ccccc12 | -18 | 1 | 89* | 1 | 34 | 4
O=C1c2ccccc2C(Nc2cccnc2)N1Cc1ccc2c(c1)OCO2 (stereo unspecified) | -21 | 1.1 | 1 | 1.4 | 65* | -10
COc1ccc(/C=N/Nc2nccnc2Cl)cc1 | 164* | 0.3 | 46 | 3.2 | 34 | 70*
c1ccc(NNC2=NCCS2)cc1 | x | x | -10 | x | x | x
Cc1ccc(Nc2nc3ccccc3s2)c(C)c1 | 168* | 0.3 | 55* | 6.4* | 37 | 66*
CCCn1c(/C=N/Nc2nc3ccccc3[nH]2)nc2ccccc21 | -74 | 0.9 | 26 | 1.4 | -2 | 10
CC(C)CNC(=O)CCc1c[nH]c2ccccc12 | 4 | 1.1 | 0 | 1.2 | 2 | -9
O=C(NC(=S)N1CCN(c2ccc(C(F)(F)F)cc2[N+](=O)[O-])CC1)c1cccs1 | 7 | 1.1 | 51* | 0.96 | 16 | -9
Cc1[nH]c2ccccc2c1C(=O)C(=O)N1CCN(c2ccccc2F)CC1 | x | x | -1 | x | x | x
Cc1ccc(N=Nc2c(N)n(-c3ccccc3)[nH]c2=O)cc1 | 26 | 0.9 | 15 | 4.2* | 5 | 13
COc1cc(C(=O)Oc2c(OC)cc(C(=S)N3CCOCC3)cc2OC)cc(OC)c1OC | x | x | 2 | x | x | x
CC(C)C[C@H]1CN(CCCC[C@H]2CNC(=O)C(=O)N2CC2CCCCC2)C(=O)C(=O)N1Cc1ccccc1 | x | x | -5 | x | x | x
CCCC(=O)Nc1nc2ccc(NC(=O)c3ccccc3F)cc2s1 | -76 | 1 | -10 | 0.84 | -2 | -4
SMILES | APP 5'UTR act | FLuc stim CS | TRAIL sens C8 | NF-kB neuron act | PPC-1+TRAIL kill | FLuc inhib CS
C/C(=N/OC(=O)c1ccc(C)cc1)c1cccs1 | 1 | 0 | 7 | 0.79 | 1 | 98*
O=C(O)/C=C/C(=O)Nc1ccc(-c2ccccc2)cc1 | 4 | 0.5 | 9 | 1.7 | 18 | 53*
COc1cc(-c2nc(-c3ccc(NC(=O)c4ccc5c(c4)OCO5)cc3)no2)cc(OC)c1OC | 19 | 1 | 59* | 1.1 | 16 | 4
O=C(/C=C/c1cccc(F)c1)Nc1nccs1 | 104 | 0.8 | 5 | 3.6* | 20 | 21
Cc1ccc(-c2nn(CC(=O)NCc3cc(-c4nn(C)c(=O)c5ccccc45)ccc3C)c(=O)c3ccccc23)cc1 | 4 | 1.1 | 62* | 1.1 | 32 | -6
COc1ccc(-c2cc(C(=O)N/N=C(\C)c3cccnc3)c3ccccc3n2)c(OC)c1 | x | x | 13 | x | x | x
COc1cccc(/C=C/C(=O)c2c(O)cc(C)oc2=O)c1O | 11 | 1 | 11 | 2.9 | -18 | 5
CC(=O)Nc1ccc(-c2csc(Nc3cc(C)ccn3)n2)cc1 | 41 | 1 | 17 | 1.1 | 12 | 3
CC(C)(C)OC(=O)NCc1ccc(NC(=O)c2nc[nH]c2C(=O)NCCCCCCNC(=O)c2[nH]cnc2C(=O)Nc2ccc(CNC(=O)OC(C)(C)C)cc2)cc1 | x | x | 36 | x | x | x
Cc1nn(-c2ccccc2)c(C)c1/C=N/Nc1nc2ccccc2[nH]1 | 154* | 0.2 | 43 | 2.9 | 29 | 80*
O=C1C(C2=NC(C(=O)O)C3C(=O)N(c4ccccc4)C(=O)C23)=C(O)c2ccccc21 (stereo unspecified) | -5 | 0.8 | 17 | 1.5 | -3 | 15
Cc1ccc(C(=O)COC(=O)c2cccc(NC(=O)c3ccc([N+](=O)[O-])cc3[N+](=O)[O-])c2)cc1 | 164* | 0 | 18 | 3 | 33 | 96*
CN(C)c1ccc(C=C2SC(=S)NC2=O)cc1 | x | x | 47 | x | x | x
COc1cc(C(=O)Nc2cc3c4c(c2)CC(=O)N4CCC3)cc(OC)c1OC | x | x | 16 | x | x | x
CCOC(=O)c1c(-c2ccccc2)c(C(C)=O)c(=O)n(C)c1C | 9 | 1.1 | 12 | 1 | -3 | -6
O=C1C(C2=C(O)c3ccccc3C2=O)=Nc2ccccc21 | 31 | 0.7 | 89* | 1 | 17 | 30
Fc1ccc(-n2nnc(-c3ccnc4ccccc34)n2)cc1 | 142* | 0.6 | 27 | 4.8* | 23 | 38
O=C(N/N=C/C1CCCCC1)c1ccccn1 | 139* | 0.6 | -2 | 1.7 | 7 | 35
O=C(Cn1nnc(-c2cccs2)n1)NNC(=O)c1ccccc1Cl | x | x | -13 | x | 12 | x
Oc1ccc2ccccc2c1N=Nc1ccc(F)cc1 | x | x | 19 | x | 5 | x
CN(C)S(=O)(=O)c1ccc2nc(NC(=O)c3cccnc3)sc2c1 | 83 | 0.4 | 21 | 1.6 | 27 | 55*
Cc1cccc(/N=C/c2sc3ccccc3c2O)n1 | x | x | 25 | x | -1 | x
CCN(CC)S(=O)(=O)c1ccc(NC(=O)Nc2cccc(C(F)(F)F)c2)cc1 | 7 | 1.1 | 69* | 0.46 | 2 | -8
O=C(c1ccc(Cl)cc1)c1cnc(-c2ccc(Cl)cc2)s1 | 12 | 1 | -4 | 1.1 | 12 | -1
O=C(COC(=O)Cc1ccccc1F)NCCNC(=O)COC(=O)Cc1ccccc1F | x | x | 8 | x | x | x
CCCCn1c(N)c(N(CC)C(=O)C(c2ccccc2)c2ccccc2)c(=O)[nH]c1=O | 8 | 1 | -4 | 1.3 | -17 | -4
Cc1ccc(C(=O)NCCSC(C)(C)C)cc1 | 125 | 0.9 | -9 | 4.1* | -6 | 13
CCOC(=O)C1(CCOc2ccccc2)CCN(Cc2ccc(O)c(OCC)c2)CC1 | x | x | 4 | x | x | x
Nc1nc(-c2ccc(NC(=O)c3ccco3)cc2)cs1 | x | x | 74* | x | x | x
O=C(c1ccc(Cl)s1)N1CCc2ccccc21 | 121 | 0.6 | 23 | 3.3 | 23 | 36
